What was measured:
Format in all cases: functional, cell-based
[1] = molecular target: T1, Peroxisome proliferator-activated receptor gamma (Homo sapiens, UniProt P37231); test: Agonist activity at human PPAR-gamma expressed in african green monkey CV-1 cells after 24 hrs by luciferase reporter gene assay
T1 sequence (P37231 whole entry): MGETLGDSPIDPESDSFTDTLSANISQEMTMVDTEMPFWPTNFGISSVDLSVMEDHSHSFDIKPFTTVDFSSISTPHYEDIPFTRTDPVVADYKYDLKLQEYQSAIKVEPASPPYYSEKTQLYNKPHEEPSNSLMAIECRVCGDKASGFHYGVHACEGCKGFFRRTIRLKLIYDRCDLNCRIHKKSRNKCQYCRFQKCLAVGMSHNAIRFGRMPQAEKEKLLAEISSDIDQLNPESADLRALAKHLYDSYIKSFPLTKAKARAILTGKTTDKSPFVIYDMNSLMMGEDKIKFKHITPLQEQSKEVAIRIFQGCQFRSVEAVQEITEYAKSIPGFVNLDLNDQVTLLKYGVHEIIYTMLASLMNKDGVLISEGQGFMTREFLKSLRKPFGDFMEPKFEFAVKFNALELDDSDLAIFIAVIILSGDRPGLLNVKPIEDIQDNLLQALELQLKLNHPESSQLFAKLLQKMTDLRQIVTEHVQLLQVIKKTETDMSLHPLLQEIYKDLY

[2] = molecular target: T2, Peroxisome proliferator-activated receptor alpha (Homo sapiens, UniProt Q07869); test: Agonist activity at human PPAR-alpha expressed in african green monkey CV-1 cells after 24 hrs by luciferase reporter gene assay
T2 sequence (Q07869 whole entry): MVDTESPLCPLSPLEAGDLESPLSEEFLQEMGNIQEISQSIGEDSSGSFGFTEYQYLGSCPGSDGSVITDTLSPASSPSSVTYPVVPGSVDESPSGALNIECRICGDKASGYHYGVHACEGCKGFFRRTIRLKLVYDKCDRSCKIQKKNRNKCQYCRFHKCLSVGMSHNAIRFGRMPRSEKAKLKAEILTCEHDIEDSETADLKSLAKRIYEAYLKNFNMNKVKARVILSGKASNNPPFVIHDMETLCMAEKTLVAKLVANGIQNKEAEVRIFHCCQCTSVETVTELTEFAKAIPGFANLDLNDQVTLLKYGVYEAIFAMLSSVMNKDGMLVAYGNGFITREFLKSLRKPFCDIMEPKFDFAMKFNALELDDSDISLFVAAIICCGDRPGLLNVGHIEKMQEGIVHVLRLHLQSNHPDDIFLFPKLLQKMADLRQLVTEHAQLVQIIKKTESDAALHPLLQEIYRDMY
Summary of the method: (§1)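 Cell-based co-transfection reporter assay, with EC50 values derived for each PPAR subtype.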

[3] = molecular target: T3, Peroxisome proliferator-activated receptor delta (Homo sapiens, UniProt Q03181); test: Agonist activity at human PPAR-delta expressed in african green monkey CV-1 cells after 24 hrs by luciferase reporter gene assay; summary of the method: as §1
T3 sequence (Q03181 whole entry): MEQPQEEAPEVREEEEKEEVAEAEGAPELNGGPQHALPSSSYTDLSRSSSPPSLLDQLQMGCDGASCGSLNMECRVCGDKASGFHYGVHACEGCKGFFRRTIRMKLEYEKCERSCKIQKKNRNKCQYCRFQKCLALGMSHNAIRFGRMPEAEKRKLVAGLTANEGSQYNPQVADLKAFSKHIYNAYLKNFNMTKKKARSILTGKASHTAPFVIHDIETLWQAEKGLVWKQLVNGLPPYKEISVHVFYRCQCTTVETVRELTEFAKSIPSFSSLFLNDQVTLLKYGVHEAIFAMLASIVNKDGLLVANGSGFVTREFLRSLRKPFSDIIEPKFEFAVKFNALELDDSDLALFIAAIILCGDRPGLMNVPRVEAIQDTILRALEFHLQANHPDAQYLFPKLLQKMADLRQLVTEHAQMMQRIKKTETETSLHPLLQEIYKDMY

Compound | EC50 [1] | EC50 [2] | EC50 [3]
Cc1cc([Se]Cc2sc(-c3ccc(C(F)(F)F)cc3)nc2C)ccc1OC(C)(C)C(=O)O | 100 nM | 15.2 nM | 4.5 nM
Cc1cc([Se]Cc2sc(-c3ccc(C(F)(F)F)cc3)nc2C)ccc1OC(C)C(=O)O (configuration not stated) | > 1000 nM | 120 nM | 11 nM
Cc1cc([Se]Cc2sc(-c3ccc(C(F)(F)F)c(F)c3)nc2C)ccc1OC(C)C(=O)O (configuration not stated) | > 1000 nM | 39.4 nM | 8.5 nM
Cc1cc([Se]Cc2sc(-c3ccc(C(F)(F)F)c(F)c3)nc2C)ccc1OCC(=O)O | > 1000 nM | 350 nM | 1 nM
